From ChEMBL document CHEMBL3769305, “Glucose-functionalized amino-OPEs as biocompatible photosensitizers in PDT” (Eur J Med Chem, 2016)
Active and inactive are the calls of the source. No cut-off for these calls is given here.

Assays:
[1] = Dark toxicity against human HaCaT cells assessed as cell survival at 5 uM incubated for 6 hrs measured after 24 hrs by MTT assay; format: cell-based; conditions: read-out: Survival
Summary of the method: (§1)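 Cells (HaCaT and HeLa in DMEM, HEp-2 in RPMI, each with 10% FBS, at 37 °C and 5% CO2) were treated at 60–70% confluence. The compound was added from a 10^-3 M DMSO stock in medium with 1% FBS (final DMSO <0.5%) at 3·10^-6 to 2.5·10^-5 M and kept in the dark (6 h per table footnote, 18 h per methods). After 24 h, MTT at 50 µg/mL for 4 h, read at 542 nm as % of control OD.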

HeLa [2] = assay: Drug uptake in human HeLa cells at 1 uM after 6 hrs by fluorescence microscopy; format: ADME, cell-based
Summary of the method: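 Cells on glass coverslips at 60–70% confluence were exposed to 1×10^-6 M compound in medium with 1% FBS (DMSO <0.5%) for 6 h at 37 °C. After two PBS washes they were imaged live under UV excitation (365 nm), with blue excitation (460–490 nm) also used. Untreated cells served as autofluorescence controls.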

[3] = Drug uptake in endoplasmic reticulum of human HaCaT cells at 1 uM after 6 hrs by ER-tracker dye-based fluorescence microscopy; format: ADME, cell-based
Summary of the method: (§2)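 Cells grown on glass coverslips were incubated with 1×10^-6 M photosensitizer for 6 h at 37 °C, washed twice in PBS and imaged live by fluorescence microscopy. Organelle probes (ER-Tracker, ex 374/em 430 nm; NBD-Golgi, ex 466/em 536 nm) were applied for 30 min at the supplier's concentrations, and their patterns were compared with the compound signal.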

[4] = Drug uptake in endoplasmic reticulum of human HeLa cells at 1 uM after 6 hrs by ER-tracker dye-based fluorescence microscopy; format: ADME, cell-based; summary of the method: as §2
[5] = Drug uptake in golgi apparatus of human HaCaT cells at 1 uM after 6 hrs by NBD dye-based fluorescence microscopy; format: ADME, cell-based; summary of the method: as §2
[6] = Drug uptake in golgi apparatus of human HeLa cells at 1 uM after 6 hrs by NBD dye-based fluorescence microscopy; format: ADME, cell-based; summary of the method: as §2
[7] = Drug uptake in golgi apparatus of human Hep2 cells at 1 uM after 6 hrs by NBD dye-based fluorescence microscopy; format: ADME, cell-based; conditions: hep-2, 6 h; summary of the method: as §2
[8] = Dark toxicity against human HeLa cells assessed as cell survival at 3 uM incubated for 6 hrs measured after 24 hrs by MTT assay; format: cell-based; conditions: read-out: Survival; summary of the method: as §1
[9] = Dark toxicity against human Hep2 cells assessed as cell survival at 5 uM incubated for 6 hrs measured after 24 hrs by MTT assay; format: cell-based, HEp-2; conditions: read-out: Survival; summary of the method: as §1
[10] = Phototoxicity against human Hep2 cells incubated for 6 hrs followed by UV irradiation at 0.25 J/cm'2 measured after 24 hrs by MTT assay; format: functional, HEp-2
Summary of the method: (§3)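 Cultures at 60–70% confluence were loaded with the photosensitizer for 6 h in medium with 1% FBS and <0.5% DMSO. Medium was then replaced and cells were irradiated with UVA (300–400 nm, 15.9 W/m² at 10 cm), then washed and kept in complete medium for 24 h. Survival was read by MTT (50 µg/mL, 4 h, 542 nm) as % of untreated control OD.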

HeLa [11] = assay: Phototoxicity against human HeLa cells incubated for 6 hrs followed by UV irradiation at 0.25 J/cm'2 measured after 24 hrs by MTT assay; format: functional; summary of the method: as §3
HeLa [12] = assay: Phototoxicity against human HeLa cells assessed as cell lethality at 3 to 250 uM incubated for 6 hrs followed by UV irradiation at 2 J/cm'2 measured after 24 hrs by MTT assay; format: functional; summary of the method: as §3
HeLa [13] = assay: Induction of cell morphological changes in human HeLa cells assessed as cytoplasmic vacuolization at 3 to 5 uM after 24 hrs by Hoechst 33258 staining-based phase contrast microscopy in presence of UVA light; format: functional
HEp-2 [14] = assay: Induction of necrotic morphological changes in human Hep2 cells at LD50 after 24 hrs by Hoechst 33258 staining-based fluorescence microscopy in presence of UVA light; format: functional, cell-based
HeLa [15] = assay: Increase in mitotic nuclei level in human HeLa cells at LD50 after 24 hrs by Hoechst 33258 staining-based fluorescence microscopy in presence of UVA light; format: functional, cell-based
HEp-2 [16] = assay: Increase in mitotic nuclei level in human Hep2 cells at LD50 after 24 hrs by Hoechst 33258 staining-based fluorescence microscopy in presence of UVA light; format: functional, cell-based
HEp-2 [17] = assay: Induction of apoptosis in human Hep2 cells at LD50 after 24 hrs by acridine orange/ethidium bromide staining-based assay in presence of 0.25 to 0.5 J/cm'2 UVA light; format: functional, cell-based
HeLa [18] = assay: Induction of necrosis in human HeLa cells at LD50 after 24 hrs by acridine orange/ethidium bromide staining-based assay in presence of 0.25 to 0.5 J/cm'2 UVA light; format: functional, cell-based
HEp-2 [19] = assay: Induction of necrosis in human Hep2 cells at LD50 after 24 hrs by acridine orange/ethidium bromide staining-based assay in presence of 0.25 to 0.5 J/cm'2 UVA light; format: functional, cell-based
Summary of the method: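 Cells (HaCaT, HeLa in DMEM; HEp-2 in RPMI; 10% FBS) at 60–70% confluence were incubated 6 h with 3·10^-6 M photosensitizer (DMSO stock diluted in medium with 1% FBS, final DMSO <0.5%). Medium was replaced and cells were given 0.25 J/cm² UVA (300–400 nm). 24 h later, cells were stained live with 50 µg/ml AO plus 50 µg/ml EtBr in PBS. Within 15 min, 200 cells per condition were scored as living, rounded, apoptotic or necrotic.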

HeLa [20] = assay: Induction of microtubule disruption in human HeLa cells assessed as appearance of extrapoles at LD50 after 24 hrs by immunofluorescence assay in presence of UVA light; format: cell-based
[21] = Induction of microtubule disruption in human Hep2 cells assessed as abnormality in chromosome distribution at LD50 after 24 hrs by immunofluorescence assay in presence of UVA light; format: cell-based; conditions: HEp-2
HeLa [22] = assay: Induction of microtubule disruption in human HeLa cells assessed as increase in mitotic index at LD50 after 24 hrs by immunofluorescence assay in presence of UVA light; format: cell-based
HEp-2 [23] = assay: Induction of microtubule disruption in human Hep2 cells assessed as increase in altered metaphase at LD50 after 24 hrs by immunofluorescence assay in presence of UVA light; format: cell-based
[24] = Induction of microtubule disruption in human HaCaT cells assessed as increase in altered metaphase at LD50 after 24 hrs by immunofluorescence assay in presence of UVA light; format: cell-based
HEp-2 [25] = assay: Induction of cell morphological changes in human Hep2 cells assessed as appearance of rounded cells at 3 to 5 uM after 24 hrs by Hoechst 33258 staining-based phase contrast microscopy in presence of UVA light; format: functional
HeLa [26] = assay: Induction of cell morphological changes in human HeLa cells assessed as appearance of rounded cells at 3 to 5 uM after 24 hrs by Hoechst 33258 staining-based phase contrast microscopy in presence of UVA light; format: functional
HEp-2 [27] = assay: Induction of cell morphological changes in human Hep2 cells assessed as cell detachment from substrate at 3 to 5 uM after 24 hrs by Hoechst 33258 staining-based phase contrast microscopy in presence of UVA light; format: functional

Compound | viability at 6 h, 5 µM [1] | Drug uptake (HeLa [2]) | Drug uptake [3] | Drug uptake [4] | Drug uptake [5] | Drug uptake [6] | Drug uptake [7] | viability at 6 h, 3 µM [8] | viability at 6 h, 5 µM [9] | LD50 [10] | LD50 (HeLa [11]) | mortality (HeLa [12]) | Activity (HeLa [13]) | Activity (HEp-2 [14]) | Activity (HeLa [15]) | Activity (HEp-2 [16]) | Activity (HEp-2 [17]) | Activity (HeLa [18]) | Activity (HEp-2 [19]) | Activity (HeLa [20]) | further results
COc1cc(C#Cc2ccc(C#Cc3cc(OC)c(C#CCO[C@@H]4O[C@H](CO)[C@@H](O)[C@H](O)[C@H]4O)cc3OC)c(N(C)C)c2)c(OC)cc1C#CCO[C@@H]1O[C@H](CO)[C@@H](O)[C@H](O)[C@H]1O | 91.4% | Active | Active | Active | Active | Active | Active | 96.4% | 96.3% | 3 ×10⁻⁶ M | 3 ×10⁻⁶ M | >50% | Active | Active | Active | Active | Active | Active | Active | Active | Activity [21]: Active; Activity (HeLa [22]): Active; Activity (HEp-2 [23]): Active; Activity [24]: Non-toxic; Activity (HEp-2 [25]): Active; Activity (HeLa [26]): Active; Activity (HEp-2 [27]): Active
COc1cc(C#Cc2ccc(C#CCO[C@@H]3O[C@H](CO)[C@@H](O)[C@H](O)[C@H]3O)cc2N(C)C)c(OC)cc1C#Cc1ccc(C#CCO[C@@H]2O[C@H](CO)[C@@H](O)[C@H](O)[C@H]2O)cc1N(C)C | 90.9% | Active | Active | Active | Active | Active | Active | 96.6% | 95.7% | 3 ×10⁻⁶ M | 3 ×10⁻⁶ M | >50% | Active | Active | Active | Active | Active | Active | Active | Active | Activity [21]: Active; Activity (HeLa [22]): Active; Activity (HEp-2 [23]): Active; Activity [24]: Non-toxic; Activity (HEp-2 [25]): Active; Activity (HeLa [26]): Active; Activity (HEp-2 [27]): Active
